Experiments:
Format in all cases: functional
[1] = test system: Stomoxys calcitrans; assay: In vitro insecticidal activity in bovine serum against adult stable fly
In short: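 Twenty chilled 5-day-old hungry adult Stomoxys calcitrans in covered petri dish exposed to compound in bovine serum on saturated dental wick, incubated 24 or 48 h.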

[2] = test system: Calliphoridae; assay: In vitro insecticidal activity in bovine serum against Blowfly larvae
In short: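 In vitro bait: ~50 first-instar blowflies placed on dental wick saturated with compound in bovine serum, in loosely plugged tube, 27 °C, 55% RH, under fluorescent light, 24 h.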

[3] = test system: Stomoxys calcitrans; assay: Mortality percentage on day 6 in Adult stable flies after their exposure to sera for 48 hours, from the cattle, administered with the compound at 5 mg/kg
In short: (§1)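 Calves given single intraruminal 5 mg/kg in 5 mL PEG-200, with vehicle and untreated controls; serum collected daily and fed on saturated dental wick to adult stable flies (20/dish) or ~50 first-instar blowflies; % mortality read after 48 h exposure.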

[4] = test system: Stomoxys calcitrans; assay: Mortality percentage on day 7 in Adult stable flies after their exposure to sera for 24 hours, from the cattle, administered with the compound at 5 mg/kg
In short: (§2)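 Calves given single intraruminal 5 mg/kg in 5 mL PEG-200 (two treated, one vehicle, one untreated). Blood taken pre-dose, 2, 5, 24 h, then daily; serum on saturated dental wick fed to adult stable flies (20/dish) or ~50 first-instar blowflies (27 °C, 55% RH); % mortality after 24 h exposure.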

[5] = test system: Stomoxys calcitrans; assay: In vitro insecticidal activity against adult stable fly in serum collected from calves administered with 0.50 mg/kg; conditions: dose 0.5 mg/kg
[6] = test system: Stomoxys calcitrans; assay: In vitro insecticidal activity against adult stable fly in serum collected from calves administered with 0.75 mg/kg
[7] = test system: Stomoxys calcitrans; assay: In vitro insecticidal activity against adult stable fly in serum collected from calves administered with 1.50 mg/kg; conditions: dose 1.5 mg/kg
[8] = test system: Stomoxys calcitrans; assay: In vitro insecticidal activity against adult stable fly in serum collected from calves administered with 1 mg/kg
[9] = test system: Stomoxys calcitrans; assay: In vivo insecticidal activity against adult stable fly in serum collected from calves administered with 0.50 mg/kg; conditions: dose 0.5 mg/kg
[10] = test system: Stomoxys calcitrans; assay: In vivo insecticidal activity against adult stable fly in serum collected from calves administered with 0.75 mg/kg
[11] = test system: Stomoxys calcitrans; assay: In vivo insecticidal activity against adult stable fly in serum collected from calves administered with 1.0 mg/kg
[12] = test system: Stomoxys calcitrans; assay: In vivo insecticidal activity against adult stable fly in serum collected from calves administered with 1.50 mg/kg; conditions: dose 1.5 mg/kg
[13] = test system: Stomoxys calcitrans; assay: Mortality percentage after on day 2 in Adult stable flies after their exposure to sera for 24 hours, from the cattle, administered with the compound at 5 mg/kg; in short: as §2
[14] = test system: Stomoxys calcitrans; assay: Mortality percentage on 0 day in Adult stable flies after their exposure to sera for 24 hours, from the cattle, administered with the compound at 5 mg/kg; in short: as §2
[15] = test system: Stomoxys calcitrans; assay: Mortality percentage on 1 day in Adult stable flies after their exposure to sera for 24 hours, from the cattle, administered with the compound at 5 mg/kg; in short: as §2
[16] = test system: Stomoxys calcitrans; assay: Mortality percentage on day 3 in Adult stable flies after their exposure to sera for 24 hours, from the cattle, administered with the compound at 5 mg/kg; in short: as §2
[17] = test system: Stomoxys calcitrans; assay: Mortality percentage on day 3 in Adult stable flies after their exposure to sera for 48 hours, from the cattle, administered with the compound at 5 mg/kg; in short: as §1
[18] = test system: Stomoxys calcitrans; assay: Mortality percentage on day 5 in Adult stable flies after their exposure to sera for 24 hours, from the cattle, administered with the compound at 5 mg/kg; in short: as §2
[19] = test system: Stomoxys calcitrans; assay: Mortality percentage on day 6 in Adult stable flies after their exposure to sera for 24 hours, from the cattle, administered with the compound at 5 mg/kg; in short: as §2
[20] = test system: Calliphoridae; assay: Mortality percentage on day 7 in Blowfly larvae after their exposure to sera for 24 hours, from the cattle administered with the compound at 5 mg/kg; in short: as §2
[21] = test system: Calliphoridae; assay: In vivo insecticidal activity against Larval blowfly from calves administered with 0.50 mg/kg; conditions: dose 0.5 mg/kg
In short: (§3)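 Calves dosed daily intraruminally through implanted rumen tube with diketone in 5 mL PEG-200 (vehicle and untreated controls). Daily serum fed on saturated dental wick to ~50 first-instar blowflies, 27 °C, 55% RH; mortality after 48 h (24 h where noted); day of onset of ≥50% mortality recorded.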

[22] = test system: Calliphoridae; assay: In vivo insecticidal activity against Larval blowfly from calves administered with 0.75 mg/kg; in short: as §3
[23] = test system: Calliphoridae; assay: In vivo insecticidal activity against Larval blowfly from calves administered with 1.0 mg/kg; in short: as §3
[24] = test system: Calliphoridae; assay: In vivo insecticidal activity against Larval blowfly from calves administered with 1.50 mg/kg; conditions: dose 1.5 mg/kg; in short: as §3
[25] = test system: Calliphoridae; assay: Mortality percentage on day 0 in Blowfly larvae after their exposure to sera for 24 hours, from the cattle administered with the compound at 5 mg/kg; in short: as §2
[26] = test system: Calliphoridae; assay: Mortality percentage on day 2 in Blowfly larvae after their exposure to sera for 24 hours, from the cattle administered with the compound at 5 mg/kg; in short: as §2
[27] = test system: Calliphoridae; assay: Mortality percentage on day 3 in Blowfly larvae after their exposure to sera for 24 hours, from the cattle administered with the compound at 5 mg/kg; in short: as §2
[28] = test system: Calliphoridae; assay: Mortality percentage on day 3 in Blowfly larvae after their exposure to sera for 48 hours, from the cattle administered with the compound at 5 mg/kg; in short: as §1
[29] = test system: Calliphoridae; assay: Mortality percentage on day 4 in Blowfly larvae after their exposure to sera for 24 hours, from the cattle administered with the compound at 5 mg/kg; in short: as §2
[30] = test system: Calliphoridae; assay: Mortality percentage on day 4 in Blowfly larvae after their exposure to sera for 48 hours, from the cattle administered with the compound at 5 mg/kg; in short: as §1
[31] = test system: Calliphoridae; assay: Mortality percentage on day 5 in Blowfly larvae after their exposure to sera for 24 hours, from the cattle administered with the compound at 5 mg/kg; in short: as §2
[32] = test system: Calliphoridae; assay: Mortality percentage on day 5 in Blowfly larvae after their exposure to sera for 48 hours, from the cattle administered with the compound at 5 mg/kg; in short: as §1
[33] = test system: Calliphoridae; assay: Mortality percentage on day 6 in Blowfly larvae after their exposure to sera for 24 hours, from the cattle administered with the compound at 5 mg/kg; in short: as §2
[34] = test system: Calliphoridae; assay: Mortality percentage on day 6 in Blowfly larvae after their exposure to sera for 48 hours, from the cattle administered with the compound at 5 mg/kg; in short: as §1
[35] = test system: Stomoxys calcitrans; assay: Mortality percentage on day 5 in Adult stable flies after their exposure to sera for 48 hours, from the cattle, administered with the compound at 5 mg/kg; in short: as §1
[36] = test system: Calliphoridae; assay: Mortality percentage on day 1 in Blowfly larvae after their exposure to sera for 24 hours, from the cattle administered with the compound at 5 mg/kg; in short: as §2
[37] = test system: Stomoxys calcitrans; assay: In vitro insecticidal activity against adult stable fly in serum collected from calves administered with 0.35 mg/kg
[38] = test system: Stomoxys calcitrans; assay: In vitro insecticidal activity against adult stable fly in serum collected from calves administered with 1.00 mg/kg
[39] = test system: Stomoxys calcitrans; assay: In vivo insecticidal activity against adult stable fly in serum collected from calves administered with 1 mg/kg
[40] = test system: Calliphoridae; assay: In vivo insecticidal activity against Larval blowfly from calves administered with 0.20 mg/kg; conditions: dose 0.2 mg/kg; in short: as §3

## O=C(/C=C(\[O-])c1ccc(F)c(F)c1)C(F)(F)C(F)(F)C(F)(F)F.[Na+]
[1]
  Lowest effective concentration: 25 p.p.m.
[2]
  Lowest effective concentration: 30 p.p.m.

## O=C(/C=C(\[O-])c1cc(Cl)cc(Cl)c1)C(F)(F)C(F)(F)F.[Na+]
[3]
  mortality at 5 mg/kg: 30%
[4]
  mortality at 5 mg/kg: 10%
[1]
  Lowest effective concentration: 20 p.p.m.
[5]
  Activity: 6 day of onset
[6]
  Activity: 4 day of onset
[7]
  Activity: 2 day of onset
[8]
  Activity: 3 day of onset
[9]
  Activity: 6 day of onset
[10]
  Activity: 4 day of onset
[11]
  Activity: 3 day of onset
[12]
  Activity: 2 day of onset
[13]
  mortality at 5 mg/kg: 55%
[14]
  mortality at 5 mg/kg: 0%
[15]
  mortality at 5 mg/kg: 20%
[16]
  mortality at 5 mg/kg: 45%
[17]
  mortality at 5 mg/kg: 100%
[18]
  mortality at 5 mg/kg: 0%
[19]
  mortality at 5 mg/kg: 0%
[20]
  mortality at 5 mg/kg: 0%
[21]
  Activity: 6 day of onset
[22]
  Activity: 4 day of onset
[23]
  Activity: 5 day of onset
[24]
  Activity: 2 day of onset
[25]
  mortality at 5 mg/kg: 0%
[26]
  mortality at 5 mg/kg: 0%
[27]
  mortality at 5 mg/kg: 0%
[28]
  mortality at 5 mg/kg: 100%
[29]
  mortality at 5 mg/kg: 0%
[30]
  mortality at 5 mg/kg: 50%
[31]
  mortality at 5 mg/kg: 0%
[32]
  mortality at 5 mg/kg: 0%
[33]
  mortality at 5 mg/kg: 0%
[34]
  mortality at 5 mg/kg: 0%
[2]
  Lowest effective concentration: 40 p.p.m.
[35]
  mortality at 5 mg/kg: 80%
[36]
  mortality at 5 mg/kg: 0%

## O=C(/C=C(\[O-])c1cc(Br)cc(Br)c1)C(F)(F)C(F)(F)C(F)(F)F.[Na+]
[1]
  Lowest effective concentration: 25 p.p.m.
[2]
  Lowest effective concentration: 25 p.p.m.

## O=C(/C=C(\[O-])c1ccc(C(F)(F)F)cc1)C(F)(F)C(F)(F)C(F)(F)F.[Na+]
[1]
  Lowest effective concentration: 30 p.p.m.
[2]
  Lowest effective concentration: 35 p.p.m.

## O=C(/C=C(\[O-])c1cccc(C(F)(F)F)c1)C(F)(F)C(F)(F)C(F)(F)F.[Na+]
[1]
  Lowest effective concentration: 35 p.p.m.
[2]
  Lowest effective concentration: 40 p.p.m.

## O=C(/C=C(\[O-])c1cc(Cl)cc(Cl)c1)C(F)(F)C(F)(F)C(F)(F)F.[Na+]
[1]
  Lowest effective concentration: 25 p.p.m.
[37]
  Activity: 9 day of onset
[5]
  Activity: 4 day of onset
[38]
  Activity: 3 day of onset
[9]
  Activity: 4 day of onset
[39]
  Activity: 3 day of onset
[21]
  Activity: 8 day of onset
[2]
  Lowest effective concentration: 15 p.p.m.
[40]
  Activity: 5 day of onset

## O=C(/C=C(\[O-])c1cc(Cl)cc(Cl)c1)C(F)(F)C(F)F.[Na+]
[1]
  Lowest effective concentration: 20 p.p.m.
[38]
  Activity: 5 day of onset
[2]
  Lowest effective concentration: 25 p.p.m.

## O=C(/C=C(\[O-])c1cc(Cl)cc(Cl)c1)C(F)(F)F.[Na+]
[1]
  Lowest effective concentration: 25 p.p.m.
[2]
  Lowest effective concentration: 20 p.p.m.

## Cc1c(COC(=O)C2C(/C=C(\Cl)C(F)(F)F)C2(C)C)cccc1-c1ccccc1 (stereo not drawn)
[1]
  Lowest effective concentration: 25 p.p.m.
[2]
  Lowest effective concentration: 5 p.p.m.

## O=C(/C=C(\[O-])c1ccc(Cl)cc1)C(F)(F)C(F)(F)C(F)(F)F.[Na+]
[1]
  Lowest effective concentration: 25 p.p.m.
[2]
  Lowest effective concentration: 50 p.p.m.

## O=C(/C=C(\[O-])c1ccc(Cl)c(Cl)c1)C(F)(F)C(F)(F)C(F)(F)F.[Na+]
[1]
  Lowest effective concentration: 25 p.p.m.
[2]
  Lowest effective concentration: 30 p.p.m.

## CC[C@H](C)[C@H]1O[C@]2(C=C[C@@H]1C)C[C@@H]1C[C@@H](C/C=C(\C)[C@@H](O[C@H]3C[C@H](OC)[C@@H](O[C@H]4C[C@H](OC)[C@@H](O)[C@H](C)O4)[C@H](C)O3)[C@@H](C)/C=C/C=C3\CO[C@@H]4[C@H](O)C(C)=C[C@@H](C(=O)O1)[C@]34O)O2 [ABAMECTIN COMPONENT B1A]
[1]
  Lowest effective concentration: 10 p.p.m.
[2]
  Lowest effective concentration: 0.5 p.p.m.

## CNC(=O)Oc1cccc2c1OC(C)(C)C2 [CARBOFURAN]
[1]
  Lowest effective concentration: 1 p.p.m.
[2]
  Lowest effective concentration: 5 p.p.m.

From ChEMBL document CHEMBL1124591, “Polyfluoro 1,3-diketones as systemic insecticides” (1989)
